What was measured:
[1] = Cytotoxicity against human H460 cells after 72 hrs by MTT assay; details: NCI-H460, 72 h
[2] = target: Hepatocyte growth factor receptor (Homo sapiens, UniProt P08581); assay: Inhibition of c-Met (unknown origin) using poly (Glu, Tyr) 4:1 after 30 mins by HTRF assay
[3] = tested on: HT-29; assay: Cytotoxicity against human HT-29 cells after 72 hrs by MTT assay; details: HT-29, 72 h
[4] = tested on: A549; assay: Cytotoxicity against human A549 cells after 72 hrs by MTT assay; assay type: functional, cell-based; details: A549, 72 h
Procedure, shortened: (§1)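 Cells were grown in MEM with 10% FBS and seeded at about 4×10^3 cells per well, then held 24 h at 37 °C in 5% CO2. Compounds were added and the cells cultured 72 h. MTT was added to 5 µg/mL final for 4 h at 37 °C, and the formazan was dissolved in DMSO. IC50 is the mean of three determinations.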

[5] = Cytotoxicity against human U87MG cells after 72 hrs by MTT assay; assay type: functional, cell-based, U-87MG ATCC; details: U-87 MG; procedure, shortened: as §1
[6] = Cytotoxicity against human MKN45 cells after 72 hrs by MTT assay; details: MKN-45, 72 h

| Compound | IC50 [1] | IC50 [2] | IC50 [3] | IC50 [4] | IC50 [5] | IC50 [6] |
| --- | --- | --- | --- | --- | --- | --- |
| COc1cc2c(Oc3ccc(N/C=C4\C(=O)NC(=O)N(c5ccc(F)c(Cl)c5)C4=O)cc3F)ccnc2cc1OCCCN1CCCC1 | 54 nM | 2.38 nM | 190 nM | 190 nM | 680 nM | 72 nM |
| COc1cc2c(Oc3ccc(N/C=C4\C(=O)NC(=O)N(c5ccccc5C(F)(F)F)C4=O)cc3F)ccnc2cc1OCCCN1CCCC1 | 360 nM | 7.51 nM | 370 nM |  |  | 1400 nM |
| COc1cc(N2C(=O)NC(=O)/C(=C\Nc3ccc(Oc4ccnc5cc(OCCCN6CCCC6)c(OC)cc45)c(F)c3)C2=O)c(OC)cc1Cl | 710 nM | 16.8 nM | 9400 nM | 380 nM | 2800 nM | 350 nM |
| COc1cc2c(Oc3ccc(N/C=C4\C(=O)NC(=O)N(c5ccccc5)C4=O)cc3F)ccnc2cc1OCCCN1CCOCC1 | 260 nM | 4.57 nM | 350 nM | 930 nM | 4800 nM | 310 nM |
| COc1cc2c(Oc3ccc(N/C=C4\C(=O)NC(=O)N(c5ccc(C)cc5)C4=O)cc3F)ccnc2cc1OCCCN1CCOCC1 | 61 nM | 2.16 nM | 180 nM | 110 nM | 8500 nM | 210 nM |
| COc1cc2c(Oc3ccc(N/C=C4\C(=O)NC(=O)N(c5c(C)cccc5C)C4=O)cc3F)ccnc2cc1OCCCN1CCOCC1 | 85 nM | 3.03 nM | 140 nM | 2200 nM | 7100 nM | 5500 nM |
| COc1cc2c(Oc3ccc(N/C=C4\C(=O)NC(=O)N(c5ccc(F)cc5)C4=O)cc3F)ccnc2cc1OCCCN1CCOCC1 | 120 nM | 3.58 nM | 240 nM |  |  | 740 nM |
| COc1cc2c(Oc3ccc(N/C=C4\C(=O)NC(=O)N(c5ccc(F)cc5F)C4=O)cc3F)ccnc2cc1OCCCN1CCOCC1 | 850 nM | 12.4 nM | 560 nM |  |  | 780 nM |
| COc1cc2c(Oc3ccc(N/C=C4\C(=O)NC(=O)N(c5ccc(F)c(Cl)c5)C4=O)cc3F)ccnc2cc1OCCCN1CCOCC1 | 120 nM | 5.14 nM | 280 nM | 270 nM | 580 nM | 110 nM |
| COc1cc2c(Oc3ccc(N/C=C4\C(=O)NC(=O)N(c5ccccc5C(F)(F)F)C4=O)cc3F)ccnc2cc1OCCCN1CCOCC1 | 2300 nM | 21.2 nM | 3700 nM |  |  | 18400 nM |
| COc1cc(N2C(=O)NC(=O)/C(=C\Nc3ccc(Oc4ccnc5cc(OCCCN6CCOCC6)c(OC)cc45)c(F)c3)C2=O)c(OC)cc1Cl | 540 nM | 32.8 nM | 1300 nM |  |  | 2400 nM |
| COc1cc2c(Oc3ccc(N/C=C4\C(=O)NC(=O)N(c5ccccc5)C4=O)cc3F)ccnc2cc1OCCCN1CCN(C)CC1 | 290 nM | 3.29 nM | 190 nM |  |  | 520 nM |
| COc1cc2c(Oc3ccc(N/C=C4\C(=O)NC(=O)N(c5ccc(C)cc5)C4=O)cc3F)ccnc2cc1OCCCN1CCN(C)CC1 | 70 nM | 2.68 nM | 490 nM | 430 nM | 3200 nM | 160 nM |
| COc1cc2c(Oc3ccc(N/C=C4\C(=O)NC(=O)N(c5c(C)cccc5C)C4=O)cc3F)ccnc2cc1OCCCN1CCN(C)CC1 | 170 nM | 3.26 nM | 260 nM |  |  | 450 nM |
| COc1cc2c(Oc3ccc(N/C=C4\C(=O)NC(=O)N(c5ccc(F)cc5)C4=O)cc3F)ccnc2cc1OCCCN1CCN(C)CC1 | 120 nM | 3.15 nM | 310 nM | 510 nM |  | 120 nM |
| COc1cc2c(Oc3ccc(N/C=C4\C(=O)NC(=O)N(c5ccc(F)cc5F)C4=O)cc3F)ccnc2cc1OCCCN1CCN(C)CC1 | 1170 nM | 8.35 nM | 1500 nM | 380 nM | 1600 nM | 510 nM |
| COc1cc2c(Oc3ccc(N/C=C4\C(=O)NC(=O)N(c5ccc(F)c(Cl)c5)C4=O)cc3F)ccnc2cc1OCCCN1CCN(C)CC1 | 76 nM | 3.15 nM | 150 nM | 310 nM | 750 nM | 66 nM |
| COc1cc2c(Oc3ccc(N/C=C4\C(=O)NC(=O)N(c5ccccc5C(F)(F)F)C4=O)cc3F)ccnc2cc1OCCCN1CCN(C)CC1 | 4200 nM | 8.14 nM | 7300 nM |  |  | 3500 nM |
| COc1cc(N2C(=O)NC(=O)/C(=C\Nc3ccc(Oc4ccnc5cc(OCCCN6CCN(C)CC6)c(OC)cc45)c(F)c3)C2=O)c(OC)cc1Cl | 1800 nM | 24.7 nM | 7700 nM |  |  | 480 nM |
| COc1cc2c(Oc3ccc(N/C=C4\C(=O)NC(=O)N(c5ccc(F)cc5)C4=O)cc3F)ccnc2cc1OCCCN1CCCCC1 | 160 nM | 3.64 nM | 140 nM |  |  | 480 nM |

| Compound | IC50 [1] | IC50 [2] | IC50 [3] | IC50 [4] | IC50 [5] | IC50 [6] |
| --- | --- | --- | --- | --- | --- | --- |
| COc1cc2c(Oc3ccc(N/C=C4\C(=O)NC(=O)N(c5ccc(F)cc5F)C4=O)cc3F)ccnc2cc1OCCCN1CCCCC1 | 1100 nM | 9.27 nM | 420 nM |  |  | 3900 nM |
| COc1cc2c(Oc3ccc(N/C=C4\C(=O)NC(=O)N(c5ccc(F)c(Cl)c5)C4=O)cc3F)ccnc2cc1OCCCN1CCCCC1 | 80 nM | 3.15 nM | 200 nM | 180 nM | 1000 nM | 40 nM |
| COc1cc2c(Oc3ccc(N/C=C4\C(=O)NC(=O)N(c5ccccc5C(F)(F)F)C4=O)cc3F)ccnc2cc1OCCCN1CCCCC1 | 930 nM | 18.5 nM | 1300 nM |  |  | 100 nM |
| COc1cc(N2C(=O)NC(=O)/C(=C\Nc3ccc(Oc4ccnc5cc(OCCCN6CCCCC6)c(OC)cc45)c(F)c3)C2=O)c(OC)cc1Cl | 1200 nM | 27.9 nM | 2600 nM |  |  | 1970 nM |
| COc1cc2c(Oc3ccc(N/C=C4\C(=O)NC(=O)N(c5ccccc5)C4=O)cc3F)ccnc2cc1OCCCN1CCC(C)CC1 | 170 nM | 3.84 nM | 280 nM | 390 nM | 1420 nM | 46 nM |
| COc1cc2c(Oc3ccc(N/C=C4\C(=O)NC(=O)N(c5ccc(C)cc5)C4=O)cc3F)ccnc2cc1OCCCN1CCC(C)CC1 | 59 nM | 1.64 nM | 140 nM | 990 nM | 920 nM | 56 nM |
| COc1cc2c(Oc3ccc(N/C=C4\C(=O)NC(=O)N(c5c(C)cccc5C)C4=O)cc3F)ccnc2cc1OCCCN1CCC(C)CC1 | 150 nM | 2.83 nM | 120 nM |  |  | 130 nM |
| COc1cc2c(Oc3ccc(N/C=C4\C(=O)NC(=O)N(c5ccc(F)cc5)C4=O)cc3F)ccnc2cc1OCCCN1CCC(C)CC1 | 110 nM | 3.09 nM | 220 nM | 350 nM | 3200 nM | 120 nM |
| COc1cc2c(Oc3ccc(N/C=C4\C(=O)NC(=O)N(c5ccc(F)cc5F)C4=O)cc3F)ccnc2cc1OCCCN1CCC(C)CC1 | 260 nM | 16 nM | 5100 nM |  |  | 460 nM |
| COc1cc2c(Oc3ccc(N/C=C4\C(=O)NC(=O)N(c5ccc(F)c(Cl)c5)C4=O)cc3F)ccnc2cc1OCCCN1CCC(C)CC1 | 87 nM | 4.82 nM | 150 nM |  |  | 65 nM |
| COc1cc2c(Oc3ccc(N/C=C4\C(=O)NC(=O)N(c5ccccc5C(F)(F)F)C4=O)cc3F)ccnc2cc1OCCCN1CCC(C)CC1 | 380 nM | 18.3 nM | 600 nM |  |  | 310 nM |
| COc1cc(N2C(=O)NC(=O)/C(=C\Nc3ccc(Oc4ccnc5cc(OCCCN6CCC(C)CC6)c(OC)cc45)c(F)c3)C2=O)c(OC)cc1Cl | 570 nM | 19.2 nM | 630 nM | 640 nM | 3400 nM | 460 nM |
| COc1cc2c(Oc3ccc(N/C=C4\C(=O)NC(=O)N(c5ccccc5)C4=O)cc3F)ccnc2cc1OCCCN1CCCC1 | 290 nM | 3.36 nM | 200 nM |  |  | 210 nM |
| COc1cc2c(Oc3ccc(N/C=C4\C(=O)NC(=O)N(c5c(C)cccc5C)C4=O)cc3F)ccnc2cc1OCCCN1CCCC1 | 160 nM | 2.35 nM | 120 nM | 230 nM | 1240 nM | 900 nM |
| COc1cc2c(Oc3ccc(N/C=C4\C(=O)NC(=O)N(c5ccc(F)cc5)C4=O)cc3F)ccnc2cc1OCCCN1CCCC1 | 620 nM | 2.68 nM | 490 nM |  |  | 1200 nM |
| COc1cc2c(Oc3ccc(N/C=C4\C(=O)NC(=O)N(c5ccc(F)cc5F)C4=O)cc3F)ccnc2cc1OCCCN1CCCC1 | 240 nM | 12.4 nM | 710 nM |  |  | 2800 nM |
| COc1cc2c(Oc3ccc(N/C=C4\C(=O)NC(=O)N(c5ccc(C)cc5)C4=O)cc3F)ccnc2cc1OCCCN1CCCCC1 | 100 nM | 2.58 nM | 120 nM | 380 nM | 1500 nM | 190 nM |
| COc1cc2c(Oc3ccc(N/C=C4\C(=O)NC(=O)N(c5c(C)cccc5C)C4=O)cc3F)ccnc2cc1OCCCN1CCCCC1 | 160 nM | 3.72 nM | 200 nM | 310 nM | 1200 nM | 490 nM |
| COc1cc2c(Oc3ccc(N/C=C4\C(=O)NC(=O)N(c5ccccc5)C4=O)cc3F)ccnc2cc1OCCCN1CCCCC1 | 220 nM | 4.31 nM | 160 nM | 510 nM | 1300 nM | 280 nM |
